The record followed here is PubChem BioAssay AID2052 (NMMLSC, 2009).

The campaign covered roughly 330,000 compounds. About 220 (0.067%) were called active.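 How the source made its calls: active means response, share of CD8 T cells binding vesicles, and their 90th percentile fluorescence all below set limits (cut at about 80% in these data, passing the limit was not always enough); inactive means the rest, inconclusive results apart.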 The list comes from a sample in which actives are over-represented; it also holds similar structures and randomly drawn compounds.

The test can be described thus: modulators of CD8 T cell-vesicle binding, primary screen, mouse 2C CD8+ T cells, flow cytometry (AID 2052).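 On double positive events: binding gate set so that unloaded-vesicle control wells show 10% double positive cells.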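 On response (vesicle binding): values below 100% mean blocked vesicle binding to the CD8+ T cells.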 The following applies: 2C CD8+ T cell-vesicle binding, at 7 µM, stronger effect = lower value; double positive events: measured here: CD8+ vesicle-bound cell fraction. The procedure, abridged: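 System: murine 2C transgenic CD8+ T lymphocytes; also added: QL9-loaded Drosophila micro-vesicles; times: binding 1.5 h at 37 °C; measured by: flow cytometry, PE anti-B7-1 (FL2) versus Alexa647 anti-CD8 (FL8), PFA-fixed; control set: Peptide-free naked vesicles (low) and QL9 vesicles with 0.7% DMSO vehicle (high)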
With `NC(=O)C[C@@H]1NC(=O)CNC(=O)c2cc([N+](=O)[O-])cc(I)c2NCCC(C(N)=O)NC1=O` (some centres undefined), the double positive events was found to be 24.2% and the response (vesicle binding) was 474% (inactive).

In the case of `CO/N=C/c1ccc(N2CCN(C(=O)c3cccc(Cl)c3)CC2)c([N+](=O)[O-])c1`, the double positive events was found to be 24.8% and the response (vesicle binding) is 143% (inactive).

On to `Cn1ccc(=NC=C(C#N)C#N)c2ccccc21`, for which the double positive events worked out at 46.1% and the response (vesicle binding) was 136% (inactive).

For `O=C(COC(=O)CC1CC2CCC1C2)NC(=O)NC1CCCC1` (centres undefined), the double positive events stood at 20.7% and the response (vesicle binding) is 248% (inactive).

For `CCn1cc(C(=O)N2CC=C(c3ccccc3)CC2)c(=O)c2ccc(C)nc21`, the double positive events turned out to be 1.9% and the response (vesicle binding) is 79.1% (inactive).

With `CCCCn1c(N)c(N2CCOCC2)c(=O)n(CC(=O)NCCc2ccccc2)c1=O`, the double positive events was found to be 52.1% and the response (vesicle binding) is 370% (inactive).

For `C/C=C/c1ccc(OCC(=O)NNC(=O)CN(C)S(=O)(=O)c2ccc(C)cc2)c(OC)c1`, the double positive events was 47.4% and the response (vesicle binding) was 180% (inactive).

Consider `Cc1nc2ccc(C(=O)N(C)CC3CCCN(CCc4ccc(Cl)cc4)C3)cc2[nH]1` (centres undefined), for which the double positive events amounted to 20.7% and the response (vesicle binding) was 442% (inactive).

Take `Cc1cc(C)cc(NC(=O)NC2CCN(CC(=O)Nc3cccc(Cl)c3C)CC2)c1`: the double positive events came to 43.5% and the response (vesicle binding) was 437% (inactive).

With `CN(C)S(=O)(=O)c1cccc(NC(=O)COc2ccc3ccccc3c2)c1`, the double positive events stood at 30.4% and the response (vesicle binding) is 566% (inactive).

`COc1ccc(OC)c(C(c2nnnn2C(C)(C)C)N2CCc3ccccc3C2)c1` (centres undefined): the double positive events was determined as 55.6% and the response (vesicle binding) was 342% (inactive).

Consider `CCCn1cc(S(=O)(=O)c2ccc(C)cc2)c(=O)c2cc(OCC)ccc21`, for which the double positive events came out at 38.4% and the response (vesicle binding) was 435% (inactive).

As for `COC(=O)c1ccc(C2NC(=O)NC(C)=C2C(=O)N(C)C)cc1` (centres undefined), the double positive events came to 31.3% and the response (vesicle binding) is 393% (inactive).

As for `COc1ccc(/C=C2\N=C3CCCN3C2=O)cc1`, the double positive events is 16.6% and the response (vesicle binding) is 231% (inactive).

For `O=C(c1ccc2c(c1)OCO2)N1CCN(C(=O)c2ccco2)CC1`, the double positive events is 35.9% and the response (vesicle binding) is 148% (inactive).

With `Cc1cc(Br)ccc1NC(=O)CN(C)C(=O)CN1C(=O)NC2(CCCC2)C1=O`, the double positive events worked out at 8.3% and the response (vesicle binding) is 215% (inactive).

Turning to `COc1cc(/C=C/C(=O)N2CCc3ccccc3C2)cc(OC)c1OC`, the double positive events turned out to be 39.9% and the response (vesicle binding) was 216% (inactive).

Regarding `NC(=O)COc1ccc(C23CC4CC(CC(C4)C2)C3)cc1`, the double positive events was found to be 52.9% and the response (vesicle binding) is 159% (inactive).

`O=C(Nc1cccn(Cc2c(Cl)cccc2Cl)c1=O)c1ccc(Cl)cc1`: the double positive events stood at 24.7% and the response (vesicle binding) was 379% (inactive).

With `O=C(NCc1ccc2c(c1)OCO2)c1ccc(Cl)s1`, the double positive events turned out to be 0% and the response (vesicle binding) was 0% (active).

On to `C/C(=N\N(C)C)c1ccc(OCCOc2ccc([N+](=O)[O-])cc2)cc1`, for which the double positive events is 36.6% and the response (vesicle binding) was 389% (inactive).

On to `Cc1c(NC(=O)CN2C(=O)C(=O)N(Cc3ccccc3)C2=O)c(=O)n(-c2ccccc2)n1C`, for which the double positive events was 54.7% and the response (vesicle binding) is 606% (inactive).

Take `COc1ccc(C2=Nn3c(nnc3-c3ccccc3OC)SC2)cc1OC1CCCC1`: the double positive events came out at 2.5% and the response (vesicle binding) is 196% (inactive).

In the case of `CC(Oc1ccc(Br)cc1)C(=O)NCC(c1ccco1)N1CCCCC1` (centres undefined), the double positive events was found to be 51.4% and the response (vesicle binding) was 336% (inactive).

Take `CCN(CC(=O)Nc1c(F)cccc1F)C(=O)CN1c2cccc3cccc(c23)S1(=O)=O`: the double positive events amounted to 43.4% and the response (vesicle binding) was 247% (inactive).

Regarding `CN(C)/C=C(/C(=O)c1ccc(Cl)cc1)S(=O)(=O)c1ccccc1`, the double positive events came to 37.1% and the response (vesicle binding) is 209% (inactive).

As for `CC(=O)Nc1ccc(NC(=O)CSC2=NS(=O)(=O)c3ccccc3N2)cc1`, the double positive events was 46.2% and the response (vesicle binding) was 285% (inactive).

With `COc1ccccc1C(=O)NC(CCSC)C(=O)NNC(=O)c1csc(N2CCOCC2)n1` (centres undefined), the double positive events was 27.1% and the response (vesicle binding) was 242% (inactive).

With `O=C(c1ccco1)N1CCN(CCOc2ccccc2)CC1`, the double positive events amounted to 23.1% and the response (vesicle binding) is 301% (inactive).

Regarding `Nc1ccc(OCC(O)C[n+]2ccc(CCS(=O)(=O)[O-])cc2)cc1` (centres undefined), the double positive events worked out at 20.9% and the response (vesicle binding) was 319% (inactive).

Regarding `O=C(CSc1ccc(-c2ccccn2)nn1)Nc1ccccc1`, the double positive events amounted to 12.5% and the response (vesicle binding) is 157% (inactive).

`CCOc1ccc(NC(=O)CC2C(=O)N(c3ccccc3)C(=O)N2CCOC)cc1` (centres undefined): the double positive events was 22.1% and the response (vesicle binding) is 526% (inactive).

In the case of `COC(=O)C1=CO[C@@H](O[C@@H]2O[C@H](CO)[C@@H](O)[C@H](O)[C@H]2O)C2C1C[C@H](O)[C@@H]2C` (some centres undefined), the double positive events turned out to be 33.1% and the response (vesicle binding) is 220% (inactive).

On to `COc1ccc(C(=O)OCC(=O)NC(=O)CCSc2ccccc2)cc1`, for which the double positive events came out at 48.7% and the response (vesicle binding) was 413% (inactive).

Consider `CCOc1ccc(CCNC(=O)COC(=O)C2CCN(c3ccc(C(F)(F)F)cn3)CC2)cc1OCC`, for which the double positive events was determined as 38.6% and the response (vesicle binding) was 818% (inactive).

Consider `Cc1cc(C)n(C(=O)c2ccc(C)c(S(=O)(=O)N3CCOCC3)c2)n1`, for which the double positive events is 54% and the response (vesicle binding) was 212% (inactive).

For the molecule `COC(=O)[C@@H]1CC(O)CN1C(=O)C12CC3CC(CC(C3)C1)C2` (some centres undefined), the double positive events was found to be 52.2% and the response (vesicle binding) was 228% (inactive).

`COc1ccccc1C(=O)Nc1ccnn1C1CCN(C(=O)C(C)(C)C)CC1`: the double positive events was 51.4% and the response (vesicle binding) is 266% (inactive).

As to `COc1ccc(CCNC(=O)c2ccccc2OCc2ccccc2)cc1`, the double positive events was 12.3% and the response (vesicle binding) was 205% (inactive).

With `O=C(COc1ccccc1)Nc1ccc(N2CCN(C(=O)c3cccs3)CC2)cc1`, the double positive events stood at 4.1% and the response (vesicle binding) is 606% (inactive).

`CCCn1nnnc1NCc1ccc(OC)cc1`: the double positive events came to 56.3% and the response (vesicle binding) is 308% (inactive).

Turning to `CC(C)c1ccc(N(C(=O)c2ccco2)C(C(=O)NC2CCCC2)c2cccnc2)cc1` (centres undefined), the double positive events was found to be 19.1% and the response (vesicle binding) was 176% (inactive).

For the molecule `COc1cccc(C(=O)NNC(=O)/C=C/c2ccccc2)c1`, the double positive events is 61.7% and the response (vesicle binding) was 433% (inactive).

`COc1ccccc1CNC(=O)c1ccc(N(C)S(=O)(=O)c2ccc(C)cc2)cc1`: the double positive events was found to be 2% and the response (vesicle binding) was 94% (inactive).

For the molecule `Cn1nnc(NC(=S)NC(=O)c2ccccc2)n1`, the double positive events was 30.5% and the response (vesicle binding) was 556% (inactive).

Consider `CCOC(=O)N1CCN(S(=O)(=O)c2ccc3c(c2)C(C)C(=O)N3)CC1` (centres undefined), for which the double positive events was 29.9% and the response (vesicle binding) is 289% (inactive).

Consider `COc1ccc(CN(C)C(=S)Nc2ccc(Cl)cc2Cl)cc1`, for which the double positive events came to 9.4% and the response (vesicle binding) is 367% (inactive).

Turning to `CC1=C(C(N)=O)C(c2sccc2C)n2nnnc2N1` (centres undefined), the double positive events came out at 23.4% and the response (vesicle binding) is 292% (inactive).

Take `CC1C(c2ccccc2)=[N+]([O-])C2(CCCC2)N1O` (centres undefined): the double positive events came to 34.2% and the response (vesicle binding) was 259% (inactive).

Take `CSc1nnc(SCc2nc3sc(C(=O)O)c(C)c3c(=O)[nH]2)s1`: the double positive events worked out at 37.4% and the response (vesicle binding) was 501% (inactive).

As for `Cc1ccc(S(=O)(=O)NCCC(=O)NC2CCN(Cc3ccccc3)CC2)cc1`, the double positive events worked out at 42.6% and the response (vesicle binding) was 256% (inactive).

On to `Cc1ccc(-n2nc3c(c2NC(=O)CCC2CCCCC2)CS(=O)C3)cc1` (centres undefined), for which the double positive events was 41.6% and the response (vesicle binding) is 834% (inactive).
